From ChEMBL document CHEMBL1921792, “Synthesis and anticonvulsant activity of trans- and cis-2-(2,6-dimethylphenoxy)-N-(2- or 4-hydroxycyclohexyl)acetamides and their amine analogs” (Bioorg Med Chem, 2011)
Active and inactive are the calls of the source. No cut-off for these calls is given here.

Legend:
Mus musculus [1] = assay: Anticonvulsant activity against subcutaneous pentylenetetrazole-induced seizures in mouse at 100 mg/kg, ip after 4 hrs; assay type: functional, organism-based; set-up: dose 100 mg/kg
Method in brief: (§1)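 Phase I screen in mice. Compound given ip as a suspension in 0.5% methylcellulose, read at 30 min and 4 h. Pentylenetetrazole 85 mg/kg in 0.9% NaCl was injected sc into the posterior midline and animals watched ≥30 min. Protection meant no clonic spasm lasting ≥5 s. Groups of 1–8 animals; result is protected/tested.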

Mus musculus [2] = assay: Anticonvulsant activity in mouse assessed as protection against maximal electric shock-induced seizures at 100 mg/kg, ip after 4 hrs; assay type: functional, organism-based; set-up: dose 100 mg/kg
Method in brief: (§2)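 Phase I maximal electroshock screen in mice. Compound given ip as a suspension in 0.5% methylcellulose at 30, 100 or 300 mg/kg, tested at 30 min and 4 h. Small groups (1–8); result is number protected/number tested.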

Mus musculus [3] = assay: Anticonvulsant activity against subcutaneous pentylenetetrazole-induced seizures in mouse at 300 mg/kg, ip after 4 hrs; assay type: functional, organism-based; set-up: dose 300 mg/kg; method in brief: as §1
Mus musculus [4] = assay: Neurotoxicity in mouse assessed as inability to maintain equilibrium on rotarod at 300 mg/kg, ip after 4 hrs by rotarod test; assay type: toxicity, organism-based; set-up: dose 300 mg/kg, route intraperitoneal; settings: in vivo
Method in brief: (§3)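 Drug given ip to mice as a suspension in 0.5% methylcellulose. At the stated time after dosing, each mouse was placed on a 1 inch knurled rod turning at 6 rpm. Neurotoxicity = inability to stay balanced at least 1 min in each of three trials. Scored as animals toxic/animals tested in small groups.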

Mus musculus [5] = assay: Neurotoxicity in mouse assessed as inability to maintain equilibrium on rotarod at 100 mg/kg, ip after 4 hrs by rotarod test; assay type: toxicity, organism-based; set-up: dose 100 mg/kg, route intraperitoneal; settings: in vivo; method in brief: as §3
Rattus norvegicus [6] = assay: Anticonvulsant activity in rat assessed as protection against maximal electric shock-induced seizures at 30 mg/kg, po after 0.25 hrs; assay type: functional, organism-based; set-up: dose 30 mg/kg
Method in brief: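 MES test in rats dosed orally at 30 mg/kg as a suspension in 0.5% methylcellulose, read at 0.25–4 h. Four rats per time point; result is protected/tested.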

Rattus norvegicus [7] = assay: Neurotoxicity in rat assessed as neurological deficit at 30 mg/kg, po after 0.5 hrs […]; assay type: toxicity, organism-based; set-up: dose 30 mg/kg, route oral; settings: in vivo
Method in brief: (§4)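 Rats given the compound, suspended in 0.5% methylcellulose, by the stated route and dose. Neurological deficit was recorded at the listed times as ataxia and loss of placing response and muscle tone. Reported as number of rats showing toxicity/number tested.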

Mus musculus [8] = assay: Anticonvulsant activity in mouse assessed as protection against maximal electric shock-induced seizures at 300 mg/kg, ip after 4 hrs; assay type: functional, organism-based; set-up: dose 300 mg/kg; method in brief: as §2
Mus musculus [9] = assay: Neurotoxicity in mouse assessed as inability to maintain equilibrium on rotarod at 30 mg/kg, ip after 0.5 hrs by rotarod test; assay type: toxicity, organism-based; set-up: dose 30 mg/kg, route intraperitoneal; settings: in vivo; method in brief: as §3
Rattus norvegicus [10] = assay: Neurotoxicity in rat assessed as neurological deficit at 30 mg/kg, po after 2 hrs […]; assay type: toxicity, organism-based; set-up: dose 30 mg/kg, route oral; settings: in vivo; method in brief: as §4
Mus musculus [11] = assay: Anticonvulsant activity against subcutaneous pentylenetetrazole-induced seizures in mouse at 30 mg/kg, ip after 0.5 hrs; assay type: functional, organism-based; set-up: dose 30 mg/kg; method in brief: as §1
Mus musculus [12] = assay: Anticonvulsant activity in mouse assessed as protection against maximal electric shock-induced seizures at 30 mg/kg, ip after 4 hrs; assay type: functional, organism-based; set-up: dose 30 mg/kg; method in brief: as §2
Rattus norvegicus [13] = assay: Neurotoxicity in rat assessed as neurological deficit at 30 mg/kg, po after 1 hr […]; assay type: toxicity, organism-based; set-up: dose 30 mg/kg, route oral; settings: in vivo; method in brief: as §4
Mus musculus [14] = assay: Anticonvulsant activity in mouse assessed as protection against maximal electric shock-induced seizures at 300 mg/kg, ip after 0.5 hrs; assay type: functional, organism-based; set-up: dose 300 mg/kg; method in brief: as §2
Rattus norvegicus [15] = assay: Neurotoxicity in rat assessed as neurological deficit at 30 mg/kg, po after 4 hrs by rotarod test; assay type: toxicity, organism-based; set-up: dose 30 mg/kg, route oral; settings: in vivo; method in brief: as §4
Mus musculus [16] = assay: Anticonvulsant activity in mouse assessed as protection against maximal electric shock-induced seizures at 30 mg/kg, ip after 0.5 hrs; assay type: functional, organism-based; set-up: dose 30 mg/kg; method in brief: as §2
Mus musculus [17] = assay: Anticonvulsant activity in mouse assessed as protection against maximal electric shock-induced seizures at 100 mg/kg, ip after 0.5 hrs; assay type: functional, organism-based; set-up: dose 100 mg/kg; method in brief: as §2
Rattus norvegicus [18] = assay: Neurotoxicity in rat assessed as neurological deficit at 30 mg/kg, po after 0.25 hrs […]; assay type: toxicity, organism-based; set-up: dose 30 mg/kg, route oral; settings: in vivo; method in brief: as §4
Mus musculus [19] = assay: Anticonvulsant activity against subcutaneous pentylenetetrazole-induced seizures in mouse at 30 mg/kg, ip after 4 hrs; assay type: functional, organism-based; set-up: dose 30 mg/kg; method in brief: as §1
Mus musculus [20] = assay: Neurotoxicity in mouse assessed as inability to maintain equilibrium on rotarod at 30 mg/kg, ip after 4 hrs by rotarod test; assay type: toxicity, organism-based; set-up: dose 30 mg/kg, route intraperitoneal; settings: in vivo; method in brief: as §3
Mus musculus [21] = assay: Anticonvulsant activity against subcutaneous pentylenetetrazole-induced seizures in mouse at 300 mg/kg, ip after 0.5 hrs; assay type: functional, organism-based; set-up: dose 300 mg/kg; method in brief: as §1
Mus musculus [22] = assay: Anticonvulsant activity against subcutaneous pentylenetetrazole-induced seizures in mouse at 100 mg/kg, ip after 0.5 hrs; assay type: functional, organism-based; set-up: dose 100 mg/kg; method in brief: as §1
Mus musculus [23] = assay: Neurotoxicity in mouse assessed as inability to maintain equilibrium on rotarod at 100 mg/kg, ip after 0.5 hrs by rotarod test; assay type: toxicity, organism-based; set-up: dose 100 mg/kg, route intraperitoneal; settings: in vivo; method in brief: as §3
Mus musculus [24] = assay: Neurotoxicity in mouse assessed as inability to maintain equilibrium on rotarod at 300 mg/kg, ip after 0.5 hrs by rotarod test; assay type: toxicity, organism-based; set-up: dose 300 mg/kg, route intraperitoneal; settings: in vivo; method in brief: as §3
N1E-115 = assay: Blockade of voltage-gated sodium channel in mouse N1E-115 cells assessed as stimulation at 100 umol at -90 mV holding potential by whole-cell patch clamp electrophysiological assay relative to control; assay type: cell-based
Method in brief: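 Whole-cell patch clamp with borosilicate glass electrodes on single cultured N1E-115 neuroblastoma cells. Compound at 100 µmol, holding potential -90 mV. Voltage-dependent sodium current expressed as % of control stimulation (no compound). Results from 5–8 cells averaged with SEM; significance by Student's t-test.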

Structure (SMILES): Cc1cccc(C)c1OCC(=O)N[C@@H]1CCCC[C@H]1O.O=C(O)C(O)C(O)C(=O)O
- Activity (Mus musculus [1]): inactive
- Activity (Mus musculus [2]): inactive
- Activity (Mus musculus [3]): inactive
- Activity (Mus musculus [4]): Non-toxic
- Activity (Mus musculus [5]): Non-toxic
- Activity (Rattus norvegicus [6]): inactive
- Activity (Rattus norvegicus [7]): Non-toxic
- Activity (Mus musculus [8]): inactive
- Activity (Mus musculus [9]): Non-toxic
- Activity (Rattus norvegicus [10]): Non-toxic
- Activity (Mus musculus [11]): inactive
- Activity (Mus musculus [12]): inactive
- Activity (Rattus norvegicus [13]): Non-toxic
- Activity (Mus musculus [14]): Active
- Activity (Rattus norvegicus [15]): Non-toxic
- Activity (Mus musculus [16]): inactive
- Activity (Mus musculus [17]): inactive
- Activity (Rattus norvegicus [18]): Non-toxic
- Activity (Mus musculus [19]): inactive
- Activity (Mus musculus [20]): Non-toxic
- Activity (Mus musculus [21]): inactive
- Activity (Mus musculus [22]): inactive

Structure (SMILES): Cc1cccc(C)c1OCC(=O)N[C@@H]1CCCC[C@@H]1O
- Activity (Mus musculus [1]): inactive
- Activity (Mus musculus [2]): inactive
- Activity (Mus musculus [3]): inactive
- Activity (Mus musculus [4]): Non-toxic
- Activity (Mus musculus [5]): Non-toxic
- Activity (Mus musculus [8]): inactive
- Activity (Mus musculus [9]): Non-toxic
- Activity (Mus musculus [11]): inactive
- Activity (Mus musculus [12]): inactive
- Activity (Mus musculus [14]): Active
- Activity (Mus musculus [16]): inactive
- Activity (Mus musculus [23]): Non-toxic
- Activity (Mus musculus [19]): inactive
- Activity (Mus musculus [20]): Non-toxic
- Activity (Mus musculus [24]): Non-toxic
- Activity (Mus musculus [21]): inactive
- Activity (Mus musculus [22]): inactive

Structure (SMILES): Cc1cccc(C)c1OCC(=O)N[C@H]1CCCC[C@H]1O
- Activity (Mus musculus [1]): inactive
- Activity (Mus musculus [2]): inactive
- Activity (Mus musculus [3]): inactive
- Activity (Mus musculus [4]): Non-toxic
- Activity (Mus musculus [5]): Non-toxic
- Activity (Mus musculus [8]): inactive
- Activity (Mus musculus [9]): Non-toxic
- Activity (Mus musculus [11]): inactive
- Activity (Mus musculus [12]): inactive
- Activity (Mus musculus [14]): Active
- Activity (Mus musculus [16]): inactive
- Activity (Mus musculus [23]): Non-toxic
- Activity (Mus musculus [19]): inactive
- Activity (Mus musculus [20]): Non-toxic
- Activity (Mus musculus [21]): Active
- Activity (Mus musculus [22]): inactive

Structure (SMILES): NC(=O)N1c2ccccc2C=Cc2ccccc21
- Activity (N1E-115): 78%
